In ChEMBL document CHEMBL1152370, “N-(4-Fluorobenzyl)-3-hydroxy-9,9-dimethyl-4-oxo-6,7,8,9-tetrahydro-4H-pyrazino[1,2-a]pyrimidine-2-carboxamides a novel class of potent HIV-1 integrase inhibitors” (Bioorg Med Chem Lett, 2009):

Key:
[1] = biological target: Human immunodeficiency virus type 1 integrase (Human immunodeficiency virus 1, UniProt Q7ZJM1); experiment: Inhibition of HIV1 recombinant integrase strand transfer activity treated after enzyme assembly and washing
[2] = system: Human immunodeficiency virus 1; experiment: Antiviral activity against HIV1 3B infected in human MT4 cells assessed as inhibition of viral spread in presence of 10% heat inactivated fetal bovine serum; type: functional; conditions: Human immunodeficiency virus 1, 3B, read-out: CIC95
Outline: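 Spread assay of HIV-1 IIIB infection in MT-4 human T-lymphoid cell culture with 10% heat-inactivated fetal bovine serum. The value is the 95% inhibitory concentration (CIC95) for blocking the spread of infection. SD was always ±10% of the value.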

[3] = system: Human immunodeficiency virus 1; experiment: Antiviral activity against HIV1 3B infected in human MT4 cells assessed as inhibition of viral spread in presence of 50% normal human serum; type: functional; conditions: Human immunodeficiency virus 1, 3B, read-out: CIC95
Outline: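 Spread assay of HIV-1 IIIB infection in MT-4 human T-lymphoid cell culture with 50% normal human serum. The value is the CIC95, the 95% inhibitory concentration for blocking the spread of infection. SD was always ±10% of the value.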

[4] = Bioavailability in rat; type: ADME, organism-based; conditions: in vivo
[5] = Plasma clearance in rat; type: ADME, organism-based

Sequence of Human immunodeficiency virus type 1 integrase (Q7ZJM1 whole entry): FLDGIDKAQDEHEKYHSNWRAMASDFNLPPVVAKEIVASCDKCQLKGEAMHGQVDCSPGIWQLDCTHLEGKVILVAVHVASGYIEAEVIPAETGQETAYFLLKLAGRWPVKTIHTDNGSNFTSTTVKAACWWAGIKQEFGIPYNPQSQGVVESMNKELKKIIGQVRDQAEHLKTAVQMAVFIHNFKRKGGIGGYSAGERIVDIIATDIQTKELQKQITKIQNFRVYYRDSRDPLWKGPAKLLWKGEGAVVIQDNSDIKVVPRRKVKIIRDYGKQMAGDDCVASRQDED

SMILES	IC50 [1]	IC95 [2]	IC95 [3]	bioavailability [4]	clearance [5]
CC1(C)c2nc(C(=O)NCc3ccc(F)cc3)c(O)c(=O)n2CCN1Cc1nnn[nH]1	2 nM	500 nM	1000 nM		
Cn1nnc(CN2CCn3c(nc(C(=O)NCc4ccc(F)cc4)c(O)c3=O)C2(C)C)n1	6 nM	7 nM	31 nM		
CC1(C)c2nc(C(=O)NCc3ccc(F)cc3)c(O)c(=O)n2CCN1CCN1CCOCC1	3 nM	500 nM	1000 nM		
CCNC(=O)N1CCn2c(nc(C(=O)NCc3ccc(F)cc3)c(O)c2=O)C1(C)C	15 nM	500 nM			
CC1(C)NCCn2c1nc(C(=O)NCc1ccc(F)cc1)c(O)c2=O	16 nM	125 nM	166 nM		
Cn1cnc(CN2CCn3c(nc(C(=O)NCc4ccc(F)cc4)c(O)c3=O)C2(C)C)n1	25 nM	31 nM	62 nM		
Cc1nc(CN2CCn3c(nc(C(=O)NCc4ccc(F)cc4)c(O)c3=O)C2(C)C)no1	6 nM	15 nM	62 nM		
Cn1nnnc1CN1CCn2c(nc(C(=O)NCc3ccc(F)cc3)c(O)c2=O)C1(C)C	5 nM	15 nM	62 nM		
CN(C)S(=O)(=O)N1CCn2c(nc(C(=O)NCc3ccc(F)cc3)c(O)c2=O)C1(C)C	8 nM	1000 nM			
CC1(C)c2nc(C(=O)NCc3ccc(F)cc3)c(O)c(=O)n2CCN1CCc1ccccn1	12 nM	250 nM	1000 nM		
CCN(CC)CCN1CCn2c(nc(C(=O)NCc3ccc(F)cc3)c(O)c2=O)C1(C)C	76 nM	625 nM	625 nM		
CNC(=O)CN1CCn2c(nc(C(=O)NCc3ccc(F)cc3)c(O)c2=O)C1(C)C	21 nM	62 nM	125 nM		
CN(C)C(=O)CN1CCn2c(nc(C(=O)NCc3ccc(F)cc3)c(O)c2=O)C1(C)C	8 nM	62 nM	125 nM		
CC1(C)NC(=O)Cn2c1nc(C(=O)NCc1ccc(F)cc1)c(O)c2=O	5 nM	> 1000 nM	> 1000 nM		
Cc1cc(CN2CCn3c(nc(C(=O)NCc4ccc(F)cc4)c(O)c3=O)C2(C)C)on1	62 nM	31 nM	125 nM		
Cc1noc(CN2CCn3c(nc(C(=O)NCc4ccc(F)cc4)c(O)c3=O)C2(C)C)n1	13 nM	15 nM	62 nM		
CC1(C)c2nc(C(=O)NCc3ccc(F)cc3)c(O)c(=O)n2CCN1Cc1ccccn1	9 nM	31 nM	125 nM		
Cn1ccc(CN2CCn3c(nc(C(=O)NCc4ccc(F)cc4)c(O)c3=O)C2(C)C)n1	9 nM	31 nM	125 nM		
CC1(C)c2nc(C(=O)NCc3ccc(F)cc3)c(O)c(=O)n2CCN1Cc1nnco1	21 nM	15 nM	62 nM		
Cc1nnc(CN2CCn3c(nc(C(=O)NCc4ccc(F)cc4)c(O)c3=O)C2(C)C)o1	5 nM	7 nM	62 nM		
CC1(C)c2nc(C(=O)NCc3ccc(F)cc3)c(O)c(=O)n2CCN1S(C)(=O)=O	10 nM	1000 nM			
CN1Cn2c(nc(C(=O)NCc3ccc(F)cc3)c(O)c2=O)C1(C)C	30 nM	500 nM	1000 nM		
Cn1cc(CN2CCn3c(nc(C(=O)NCc4ccc(F)cc4)c(O)c3=O)C2(C)C)nn1	2 nM	31 nM	62 nM		
CC1(C)c2nc(C(=O)NCc3ccc(F)cc3)c(O)c(=O)n2CCN1CC(=O)N1CCCC1	7 nM	31 nM	250 nM		

SMILES	IC50 [1]	IC95 [2]	IC95 [3]	bioavailability [4]	clearance [5]
CC1(C)c2nc(C(=O)NCc3ccc(F)cc3)c(O)c(=O)n2CCN1Cc1cn[nH]c1	7 nM	62 nM	1000 nM		
CC(=O)N1CCn2c(nc(C(=O)NCc3ccc(F)cc3)c(O)c2=O)C1(C)C	5 nM	1000 nM			
CC1(C)c2nc(C(=O)NCc3ccc(F)cc3)c(O)c(=O)n2CCN1Cc1cnco1	4 nM	31 nM	125 nM		
Cn1nccc1CN1CCn2c(nc(C(=O)NCc3ccc(F)cc3)c(O)c2=O)C1(C)C	7 nM	31 nM	125 nM		
CC1(C)c2nc(C(=O)NCc3ccc(F)cc3)c(O)c(=O)n2CCN1CC(N)=O	5 nM	125 nM	250 nM		
CN1CCn2c(nc(C(=O)NCc3ccc(F)cc3)c(O)c2=O)C1(C)C	6 nM	125 nM	250 nM	57%	10 mL/min/kg
CC1(C)c2nc(C(=O)NCc3ccc(F)cc3)c(O)c(=O)n2CCN1Cc1cocn1	3 nM	31 nM	93 nM		
CC1(C)c2nc(C(=O)NCc3ccc(F)cc3)c(O)c(=O)n2CCN1Cc1ccn[nH]1	5 nM	62 nM	250 nM		
CN1CCN(C(=O)CN2CCn3c(nc(C(=O)NCc4ccc(F)cc4)c(O)c3=O)C2(C)C)CC1	21 nM	62 nM	125 nM		
Cn1nncc1CN1CCn2c(nc(C(=O)NCc3ccc(F)cc3)c(O)c2=O)C1(C)C	6 nM	15 nM	125 nM		
CN(C)CCN1CCn2c(nc(C(=O)NCc3ccc(F)cc3)c(O)c2=O)C1(C)C	62 nM	1250 nM	1250 nM		
CC1(C)c2nc(C(=O)NCc3ccc(F)cc3)c(O)c(=O)n2CCN1Cc1cnn[nH]1	6 nM	31 nM	125 nM		
CC1(C)c2nc(C(=O)NCc3ccc(F)cc3)c(O)c(=O)n2CCN1Cc1cnccn1	6 nM	31 nM	125 nM		
CC1(C)c2nc(C(=O)NCc3ccc(F)cc3)c(O)c(=O)n2CCN1CC(=O)N1CCOCC1	7 nM	62 nM	250 nM		
CC1(C)NS(=O)(=O)Cn2c1nc(C(=O)NCc1ccc(F)cc1)c(O)c2=O	7 nM	5000 nM	> 10000 nM		
CC1(C)c2nc(C(=O)NCc3ccc(F)cc3)c(O)c(=O)n2CCN1CC(=O)O	8 nM	500 nM	1000 nM		
CN(C)[C@@H]1CCCn2c1nc(C(=O)NCc1ccc(F)cc1)c(O)c2=O	69 nM				
CC1(C)NCCCn2c1nc(C(=O)NCc1ccc(F)cc1)c(O)c2=O	20 nM	500 nM	250 nM		
CC1(C)c2nc(C(=O)NCc3ccc(F)cc3)c(O)c(=O)n2CCN1Cc1ccccc1	5 nM	125 nM	250 nM		
Cc1cnc(CN2CCn3c(nc(C(=O)NCc4ccc(F)cc4)c(O)c3=O)C2(C)C)o1	8 nM	15 nM	62 nM		
CC1(C)NC(=O)n2c1nc(C(=O)NCc1ccc(F)cc1)c(O)c2=O	32 nM	> 1000 nM	> 1000 nM		
CN(C)C(=O)C(=O)N1CCn2c(nc(C(=O)NCc3ccc(F)cc3)c(O)c2=O)C1(C)C	6 nM	1000 nM			
CC1(C)c2nc(C(=O)NCc3ccc(F)cc3)c(O)c(=O)n2CCN1Cc1cscn1	9 nM	15 nM	125 nM		
Cc1nnc(C(=O)NC(C)(C)c2nc(C(=O)NCc3ccc(F)cc3)c(O)c(=O)n2C)o1 [RALTEGRAVIR POTASSIUM]		19 nM	31 nM		
